Measured values reported in ChEMBL document CHEMBL4513216, “Probing the Open Global Health Chemical Diversity Library for Multistage-Active Starting Points for Next-Generation Antimalarials” (ACS Infect Dis, 2020).

Experiment: Toxicity liver stage against HepG2, at 10uM
Assay type: cell-based
Parameters: test concentration 10 uM, cell line HepG2-A16-CD81EGFP
Settings: human, HepG2-A16-CD81EGFP cells; read-out: INHIBITION
In short: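 Uninfected HepG2-A16-CD81EGFP cells, 3 × 10^3 per well, 1536-well, plated on prespotted compound at 10 μM final, parasite-free screening media added to match infected plates; puromycin 10 μM positive, DMSO 0.5% negative; run in parallel with 48 h PbLuc assay at 37 °C, 5% CO2; viability by CellTiter-Glo luminescence, normalized to controls.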

Cc1cc(NCCN)nc2ccccc12
cytotoxicity at 10 µM: 2.09%

CC(N)Cc1ccccc1Sc1ccc(O)cc1 (stereo not drawn)
cytotoxicity at 10 µM: 3.76%

Cc1ccc(Oc2ncccc2C(=O)N(C)CCCN(C)C)c(C)c1
cytotoxicity at 10 µM: -1.16%

O=S(=O)(CC1CCCN1S(=O)(=O)c1cccnc1)c1ccccc1 (stereo not drawn)
cytotoxicity at 10 µM: -4.31%

O=C(Cn1ccc2cc(Br)ccc21)NCc1ccc(C(=O)O)cc1
cytotoxicity at 10 µM: 9.6%

CN1N=C(C(=O)N2CCCCC2)S(=O)(=O)c2ccccc21
cytotoxicity at 10 µM: -183%

COc1cccc(C2CC(=O)Nc3nc(N4CCOCC4)sc32)c1OC (stereo not drawn)
cytotoxicity at 10 µM: -3.26%

COc1cccc(CN2CCCC3(CCN(C(=O)[C@H]4CCCO4)C3)C2)c1 (stereo partly drawn)
cytotoxicity at 10 µM: 5.01%

O=C(Cc1ccccc1)N1CCC2(CC(=O)N(c3ccsc3)C2)C1 (stereo not drawn)
cytotoxicity at 10 µM: -10.2%

CCn1ncc2c1C(COCC1CC1)CN(C(=O)c1cccs1)C2 (stereo not drawn)
cytotoxicity at 10 µM: -7.64%

CCC(C)NC(=O)N1CCCn2cnc(CO)c2C1 (stereo not drawn)
cytotoxicity at 10 µM: -9.35%

O=C(COCC(=O)N(c1ccccc1)c1ccccc1)N1CCOCC1
cytotoxicity at 10 µM: 1.64%

CC(=O)Nc1ncc(S(=O)(=O)Nc2cccc(O)c2)s1
cytotoxicity at 10 µM: 8.49%

Cc1ccc(C(=O)NCc2ccnc(C3CCCOC3)n2)s1 (stereo not drawn)
cytotoxicity at 10 µM: 5.29%

Cc1noc(C)c1-c1cc(CCC2CN(C(=O)C(C)C)CCO2)ncn1 (stereo not drawn)
cytotoxicity at 10 µM: 4.16%

O=C(O)c1ccc(CN2CCC(c3ccnc4ccnn34)CC2)cc1
cytotoxicity at 10 µM: -29.9%

Cc1cnc(N)c(C(=O)C2CCN(C(=O)C3CCC3)CC2)c1
cytotoxicity at 10 µM: -23.1%

COCCN(C)C(C)Cc1ccccc1OC (stereo not drawn)
cytotoxicity at 10 µM: -5.34%

Cc1c(C(=O)O)nnn1-c1cccc2cccnc12
cytotoxicity at 10 µM: 5.31%

Cc1sc(C(=O)N(C)S(C)(=O)=O)cc1-c1ccc(F)cc1
cytotoxicity at 10 µM: 0.269%

Cc1c(NC(=O)N(C)CCn2cnnc2)cccc1OC1CCCC1
cytotoxicity at 10 µM: -0.509%

CN(Cc1c(Cl)ccc2cccnc12)CC(C)(CO)CO
cytotoxicity at 10 µM: 7.6%

COc1ccc(CN2CCN(S(=O)(=O)c3cc(C(=O)O)cs3)CC2)cc1
cytotoxicity at 10 µM: 2.03%

Cc1csc(CCNC(=O)N2CCC(NC(=O)OC(C)(C)C)CC2)n1
cytotoxicity at 10 µM: 1.23%

CN1CC(C(=O)NCCc2ccn(-c3ccc(F)cc3)n2)CC1=O (stereo not drawn)
cytotoxicity at 10 µM: 3.38%

O=C(N1CCC(Oc2ccncc2)C1)C1(c2ccccc2F)CC1 (stereo not drawn)
cytotoxicity at 10 µM: -10.4%

c1ccn2cc(CN3CCCC(c4ccn[nH]4)C3)nc2c1 (stereo not drawn)
cytotoxicity at 10 µM: 6.76%

N#CCCN(CC1CC1)Cn1cc(Cl)cn1
cytotoxicity at 10 µM: 4.03%

CC(CN1CCOCC1)N(Cc1ccccc1)Cc1ccncc1 (stereo not drawn)
cytotoxicity at 10 µM: 5.5%

O=C(CC1CCCO1)NCc1ccc(Br)cc1F (stereo not drawn)
cytotoxicity at 10 µM: 4.72%

CCOCCCC(=O)NC1CCN(C(C)c2ccccc2)CC1 (stereo not drawn)
cytotoxicity at 10 µM: 4.05%

Cc1nnc2n1CCN(C(C)c1nnc(-c3cccs3)o1)C2 (stereo not drawn)
cytotoxicity at 10 µM: -11.2%

Cc1cc(CNC(=O)NC(C)(CO)C2CC2)c(C)s1 (stereo not drawn)
cytotoxicity at 10 µM: 3.46%

COCCOCC(=O)NCCCOC1CCCc2ccccc21 (stereo not drawn)
cytotoxicity at 10 µM: 4.15%

CC(C)CCC(=O)Nc1ncn(CC(=O)N2CCCCCC2)n1
cytotoxicity at 10 µM: 1.17%

Cc1cc(NC(=O)Cc2ccc3c(c2)OCO3)n(C)n1
cytotoxicity at 10 µM: 10.1%

Cc1nnc(NC(=O)NC2CCOc3ccccc32)s1 (stereo not drawn)
cytotoxicity at 10 µM: -13.4%

CCOCC1CN(C(=O)c2cscn2)Cc2nnn(CC3CC3)c21 (stereo not drawn)
cytotoxicity at 10 µM: 1.9%

CNc1nc(C)c(C(=O)N2CCCCC2CCN2CCOCC2)s1 (stereo not drawn)
cytotoxicity at 10 µM: -2.06%

N#Cc1cc2n(n1)CCN(C(=O)CCc1c[nH]c3ccccc13)C2
cytotoxicity at 10 µM: -9.64%

Cc1cnc(C)c(N2CCC(Cc3ccccc3Cl)(C(=O)O)CC2)n1
cytotoxicity at 10 µM: 3.4%

Cn1cc(C(=O)N2CC[C@@]3(O)CCN(C4CCCCC4)C[C@H]3C2)cn1
cytotoxicity at 10 µM: -131%

CCCc1nc(C(=O)N2CCN(C(=O)c3ccc(OC)cc3)CC2)cs1
cytotoxicity at 10 µM: -3.07%

CCC[C@H]1CN(CCS(C)(=O)=O)C[C@@H]1NC(=O)Cn1cc(C)cn1
cytotoxicity at 10 µM: 2.72%

CC(=O)N1C[C@H](NS(=O)(=O)N2CCCC2)[C@@H](c2ccc(C)o2)C1
cytotoxicity at 10 µM: -1.91%

c1cn(Cc2ccc(N3CCCN(C4CCCC4)CC3)nc2)cn1
cytotoxicity at 10 µM: 12%

Cc1cc(C(N)=O)c(N2C[C@@H](C)[C@@](C)(O)C2)nc1C
cytotoxicity at 10 µM: -9.14%

COc1cccc2ccc(N3CCC(O)(C(=O)O)CC3)nc12
cytotoxicity at 10 µM: 3.13%

CCCn1c(C)c(CC(=O)N(C)CCOC)c2c1CC(C)(C)CC2=O
cytotoxicity at 10 µM: -16.6%

COCCCn1c(CN2CCCC(O)C2)cnc1S(=O)(=O)C1CCCC1 (stereo not drawn)
cytotoxicity at 10 µM: -13.5%

CC(=O)N1CCCC1c1csc(Nc2cnccn2)n1 (stereo not drawn)
cytotoxicity at 10 µM: 2.09%

CCc1cnc(CN2CCC(N(C)Cc3noc(C)n3)C2)o1 (stereo not drawn)
cytotoxicity at 10 µM: 4.92%

Cc1csc(C2CCCCN2C(=O)c2cc(C3CC3)[nH]n2)n1 (stereo not drawn)
cytotoxicity at 10 µM: -11.6%

Cc1cnn(C2CCCN(C(=O)c3ccc(OCC4CC4)nc3)C2)c1 (stereo not drawn)
cytotoxicity at 10 µM: -4.04%

CN(C(=O)NCCN1CCOCC1)C1CCN(c2ccccc2)C1=O (stereo not drawn)
cytotoxicity at 10 µM: -11.6%

CC(C)c1nn(C)c(N(C)C)c1CNCc1ccc(N(C)C)nc1
cytotoxicity at 10 µM: -8.42%

CCc1nc(CN2CCCC(NCc3cccc(C(N)=O)c3)C2)no1 (stereo not drawn)
cytotoxicity at 10 µM: 1.56%

CCc1noc(C(C)N2CCN(CC(C)C)CC2)n1 (stereo not drawn)
cytotoxicity at 10 µM: -4.05%

Cc1cnn(CC2CCCN2CCCS(C)(=O)=O)c1 (stereo not drawn)
cytotoxicity at 10 µM: -8.18%

CCOc1ccccc1C(=O)NC(CC(=O)O)c1cccs1 (stereo not drawn)
cytotoxicity at 10 µM: -11.4%

Cn1ccnc1CN1CCCN(C(=O)COCC2CC2)CC1
cytotoxicity at 10 µM: -11.8%

Cc1nnc2n1CCN(CCOc1ccc(C(C)(C)C)cc1)C2
cytotoxicity at 10 µM: -17.1%

CN(C)c1cccc(C(=O)N2CCC(c3n[nH]c(C4CC4)n3)CC2)c1
cytotoxicity at 10 µM: -11.2%

CN1CCOC(CNCc2csc(C3CCCCC3)n2)C1 (stereo not drawn)
cytotoxicity at 10 µM: -8.57%

Cn1ccc(C(=O)NCc2ccccc2CN2CCCC2)cc1=O
cytotoxicity at 10 µM: -17.1%

CN(CC(=O)N1CCCCC1c1nccs1)C1CC1 (stereo not drawn)
cytotoxicity at 10 µM: 10.2%

Cc1cc(C)n(CC2CCCN2C(=O)c2cnc3n[nH]c(C)c3c2)n1 (stereo not drawn)
cytotoxicity at 10 µM: -2.61%

CCc1nc(CN2CCCN(C(=O)COC(C)C)CC2)cs1
cytotoxicity at 10 µM: -15%

O=C(c1cccn1Cc1cccs1)N1CCCC1Cn1cccn1 (stereo not drawn)
cytotoxicity at 10 µM: -7.52%

Cc1cnn(CC2CCCN2CCCc2nc3ccccc3o2)c1 (stereo not drawn)
cytotoxicity at 10 µM: -6.19%

CCCc1n[nH]c(C2CN(CCCOc3ccccc3)CCO2)n1 (stereo not drawn)
cytotoxicity at 10 µM: -0.409%

O=C(NCCN1CCCCCC1=O)c1ccn(-c2ccc(F)cc2)n1
cytotoxicity at 10 µM: -8.62%

Cc1nc(C)c(C(=O)NCCNc2ncccc2C#N)s1
cytotoxicity at 10 µM: -1.5%

CN(C)[C@@H]1CN(Cc2ccccn2)C[C@H]1c1cn(C)c2ccccc12
cytotoxicity at 10 µM: -0.73%

CN(C)CCn1c2c(ccc1=O)CCN(C(=O)c1cccs1)CC2
cytotoxicity at 10 µM: 0.0915%

CCCN(CC(=O)N1CCNCC1)C(=O)c1cccc(Cl)c1
cytotoxicity at 10 µM: 10.7%

COCC1CC2(CCN(C(=O)c3ccccc3C)CC2)CN1C(C)C (stereo not drawn)
cytotoxicity at 10 µM: 7.77%

c1nc2c(c(C3CC3)n1)CCN(CC1CCOC1)CC2 (stereo not drawn)
cytotoxicity at 10 µM: 1.26%

COc1ccc(CN2CCC3(CC2)CCN(CC(C)C)C3=O)cc1
cytotoxicity at 10 µM: 3.17%

Cc1cnc(C(=O)N2C[C@@H]3CN(CC4CCCC4)CCO[C@@H]3C2)cn1
cytotoxicity at 10 µM: -2.76%

COCCN1CCC2(CC1)C(=O)Nc1ccc(C(=O)NC(C)C)cc12
cytotoxicity at 10 µM: 2.02%

CC=C(C)C(=O)NS(=O)(=O)c1ccc(C(F)(F)F)cc1
cytotoxicity at 10 µM: 3.12%

CS(=O)(=O)N1C[C@H]2CC[C@@H](C1)N(Cc1cscn1)C2=O
cytotoxicity at 10 µM: -9.35%
